# Source: PubChem BioAssay
# The source made the active and inactive calls.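 Rule for the calls, unless noted: active = mean duplicate potentiation above the buffer control mean plus 5 SD of buffer wells; inactive = the rest.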
# Target: Potassium voltage-gated channel subfamily KQT member 2 (Rattus norvegicus) (UniProt O88943)
# Test: KCNQ2 thallium flux enhancement – KCNQ2-CHO-K1 cells, selectivity assay for KCNQ1 potentiator project (AID 493009);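 note: assay conditions were tuned for KCNQ1 rather than KCNQ2 modulators; signal is max minus min fluorescence divided by baseline after thallium stimulus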
# Settings: FluxOR thallium flux fluorescence, at 10 µM; active compounds read high, scaled: buffer 0, activator control 100
# Sequence of Potassium voltage-gated channel subfamily KQT member 2 (Rattus norvegicus) (O88943 whole entry, looked up): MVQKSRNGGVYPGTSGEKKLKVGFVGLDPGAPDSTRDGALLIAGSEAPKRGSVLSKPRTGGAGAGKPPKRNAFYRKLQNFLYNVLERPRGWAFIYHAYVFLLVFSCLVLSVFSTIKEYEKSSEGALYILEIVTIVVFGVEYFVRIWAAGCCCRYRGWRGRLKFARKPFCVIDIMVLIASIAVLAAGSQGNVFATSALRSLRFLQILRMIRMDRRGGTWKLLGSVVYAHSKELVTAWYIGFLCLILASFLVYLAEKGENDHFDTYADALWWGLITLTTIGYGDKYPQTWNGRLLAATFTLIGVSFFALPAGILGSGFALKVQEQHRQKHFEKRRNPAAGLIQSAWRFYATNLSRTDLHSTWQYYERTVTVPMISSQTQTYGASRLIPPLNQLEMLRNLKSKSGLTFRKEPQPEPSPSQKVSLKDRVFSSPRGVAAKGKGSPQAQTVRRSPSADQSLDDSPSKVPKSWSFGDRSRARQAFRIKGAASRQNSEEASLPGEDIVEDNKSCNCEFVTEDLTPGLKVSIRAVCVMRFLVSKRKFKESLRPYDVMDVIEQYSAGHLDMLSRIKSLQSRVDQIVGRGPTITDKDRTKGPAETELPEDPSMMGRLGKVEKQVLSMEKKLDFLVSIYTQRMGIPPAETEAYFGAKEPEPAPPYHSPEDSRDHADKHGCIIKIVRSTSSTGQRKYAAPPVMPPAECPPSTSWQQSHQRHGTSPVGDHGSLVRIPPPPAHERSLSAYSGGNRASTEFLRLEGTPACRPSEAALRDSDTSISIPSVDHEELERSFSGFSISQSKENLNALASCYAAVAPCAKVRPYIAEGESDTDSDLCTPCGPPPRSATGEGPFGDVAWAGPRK
SMILES,outcome,potentiation
Cc1sc(-n2c(C)cc(/C=N/n3cnnc3)c2C)c(C#N)c1C,inactive,–
O=C(NC(=S)NCCC1=CCCCC1)c1ccco1,–,315% (active)
O=S(=O)(c1cc(F)cc(F)c1)N1CCN(c2ncccn2)CC1,inactive,–
S=c1nc(-c2ccc(Br)cc2)[nH]c2ccccc12,–,538% (active)
COc1ccc2c(-c3ccccc3)cc(=S)[nH]c2c1,–,231% (active)
c1ccc2c(OCCCCN3CCOCC3)cccc2c1,inactive,–
O=C(/C=C/c1ccccc1)C1C(=O)c2ccccc2C1=O,–,146% (active)
O=C(NC(=S)N(Cc1ccccc1)Cc1ccccc1)c1ccccc1F,–,338% (active)
Cc1ccc(S(=O)(=O)N(C)c2nc3ccccc3[nH]c2=S)cc1,–,197% (active)
O=C(Nc1ccc(C(=O)O)cc1)/C(=C\c1ccc2c(c1)OCO2)NC(=O)c1ccc(Br)cc1,inactive,–
CCn1c(SC(C)C(=O)O)nc2sc3c(c2c1=O)CCC3 (stereo not given),–,230% (active)
CN(CC(=O)Nc1ccc(F)c(F)c1F)C(=O)CC1OC(=O)c2ccccc21 (stereo not given),inactive,–
O=C(COc1ccccc1)NC(=S)N1CCc2ccccc21,inactive,–
COc1ccc(-c2cnc3c(c2)CCC3(C#N)C#N)cc1,inactive,–
CCc1ccc2nc(NC(=O)c3cc(C)on3)sc2c1,–,151% (active)
Cc1cc(O)ccc1N=Cc1c(C(F)(F)F)[nH][nH]c1=O,inactive,–
C/C(=N/NC(=O)c1ccc(Br)o1)c1ccc(C)o1,inactive,–
COCCn1c(=S)[nH]c2sc3c(c2c1=O)CCCC3,–,312% (active)
Cc1nc(-c2nc(-c3c(C(=O)NNC(=O)c4ccc(Cl)cc4)noc3C)cs2)cs1,–,184% (active)
CC1CCCC(NC(=S)NC(=O)c2ccccc2Br)C1C (stereo not given),inactive,–

SMILES,outcome,potentiation
CCC1CCCCN1S(=O)(=O)c1ccc(NC(=O)c2cccnc2)cc1 (stereo not given),inactive,–
CC(C)(C)NC(=O)C(=O)NNC(=O)c1cccc(Br)c1,–,229% (active)
COc1ccc(-c2nc3ccc(C(=O)NCC(OC)OC)cc3nc2-c2ccc(OC)c(OC)c2)cc1OC,inactive,–
CCOC(=O)c1ccc(Oc2nc(NC(C)(C)C)nc(N(C)C)n2)cc1,inactive,–
CC(/C=C1\SC(=S)N(c2ccc(C(=O)O)cc2)C1=O)=C\c1ccccc1,inactive,–
CN(C)CCNC(=O)c1ccc2c(=O)n(Cc3ccc(Cl)cc3)c(=S)[nH]c2c1,–,149% (active)
COc1ccccc1OCCc1nnc(N)s1,inactive,–
CN(CC(=O)NCCc1ccc(F)cc1)Cc1cccc(Cl)c1,inactive,–
COc1ccc(NC(=O)C(=O)NNC(=O)c2cccs2)cc1,–,187% (active)
Cc1ccccc1CC(=O)NC1CCN(Cc2ccccc2)CC1,inactive,–
CCCCN(CCCC)C(=S)N/N=C/c1c(C)[nH]n(-c2ccccc2)c1=O,–,239% (active)
Cc1cc(/C=C2\SC(=Nc3ccc(F)cc3)NC2=O)c(C)n1-c1ccc(S(N)(=O)=O)cc1,inactive,–
O=C(c1ccc(S(=O)(=O)N2CCCC2)cc1)N1CCN(c2cccc(Cl)c2)CC1,inactive,–
COc1ccccc1C(=O)NNC(=O)C(=O)Nc1ccc(C)cc1,–,593% (active)
COc1ccc(C(=O)NNC(=O)C(=O)Nc2ccc(C)cc2)cc1,–,380% (active)
O=C(N/N=C/c1ccccn1)c1cc(-c2ccc(Br)cc2)nc2ccccc12,–,174% (active)
COc1cccc(OCC(=O)NNC(=O)C(=O)Nc2ccc(OC)cc2OC)c1,–,222% (active)
CCOC(=O)NC(=S)Nc1ccc(C(C)(C)C)cc1Br,–,249% (active)
Cc1ccc(C(=O)OCC(=O)Nc2sc3c(c2C#N)CCCC3)cc1NC(=O)c1ccco1,inactive,–
Cc1ccccc1C(=O)c1c[nH]c(C(=O)N2CCN(c3ccccc3F)CC2)c1,inactive,–

# Target: Potassium voltage-gated channel subfamily KQT member 1 (Homo sapiens) (UniProt P51787)
# Test: KCNQ1 activators by electrophysiology – IonWorks patch clamp, KCNQ1-CHO cells, orthogonal assay for KCNQ1 potentiator project, confirmation (AID 493184;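 active = current rise at least 3 SD above the untreated control mean in each of two repeat wells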)
# Settings: automated patch clamp current, at 10 µM; active compounds read high
# Procedure, shortened: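 assay system = KCNQ1-expressing CHO cells | medium = external bath solution at pH 7.4 | probe or stimulus = 2,000 ms depolarization, -90 to +40 mV | compound dosing = 10 µM final, single point | measured by = automated voltage clamp, amphotericin B perforated patch | measure = percent current increase versus pre-compound level | replication = duplicates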
# Sequence of Potassium voltage-gated channel subfamily KQT member 1 (Homo sapiens) (P51787 whole entry, looked up): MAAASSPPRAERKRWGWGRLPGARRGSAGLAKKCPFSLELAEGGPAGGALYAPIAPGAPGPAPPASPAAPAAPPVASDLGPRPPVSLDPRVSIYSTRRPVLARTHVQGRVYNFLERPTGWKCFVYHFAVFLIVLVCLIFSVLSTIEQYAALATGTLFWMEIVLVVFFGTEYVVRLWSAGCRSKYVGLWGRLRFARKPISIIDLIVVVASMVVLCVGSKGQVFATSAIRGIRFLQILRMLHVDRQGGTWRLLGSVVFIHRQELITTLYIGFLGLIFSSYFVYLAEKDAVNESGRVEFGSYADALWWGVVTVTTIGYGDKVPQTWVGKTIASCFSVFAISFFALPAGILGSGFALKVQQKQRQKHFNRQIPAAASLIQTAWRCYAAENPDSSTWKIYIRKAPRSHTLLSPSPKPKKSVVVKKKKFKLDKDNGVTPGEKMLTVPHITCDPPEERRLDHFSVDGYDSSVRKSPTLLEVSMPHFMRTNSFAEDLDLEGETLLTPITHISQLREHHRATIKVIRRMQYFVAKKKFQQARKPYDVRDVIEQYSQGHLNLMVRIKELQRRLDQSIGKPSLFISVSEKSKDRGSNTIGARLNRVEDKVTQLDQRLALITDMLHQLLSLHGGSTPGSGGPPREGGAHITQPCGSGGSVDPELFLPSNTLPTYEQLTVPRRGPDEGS
row,SMILES,outcome
1,Cc1sc(-n2c(C)cc(/C=N/n3cnnc3)c2C)c(C#N)c1C,inactive
2,O=C(NC(=S)NCCC1=CCCCC1)c1ccco1,inactive
3,O=S(=O)(c1cc(F)cc(F)c1)N1CCN(c2ncccn2)CC1,inactive
4,S=c1nc(-c2ccc(Br)cc2)[nH]c2ccccc12,inactive
5,COc1ccc2c(-c3ccccc3)cc(=S)[nH]c2c1,inactive
6,c1ccc2c(OCCCCN3CCOCC3)cccc2c1,inactive
7,O=C(/C=C/c1ccccc1)C1C(=O)c2ccccc2C1=O,inactive
8,O=C(NC(=S)N(Cc1ccccc1)Cc1ccccc1)c1ccccc1F,inactive
9,Cc1ccc(S(=O)(=O)N(C)c2nc3ccccc3[nH]c2=S)cc1,inactive
10,O=C(Nc1ccc(C(=O)O)cc1)/C(=C\c1ccc2c(c1)OCO2)NC(=O)c1ccc(Br)cc1,inactive
11,CCn1c(SC(C)C(=O)O)nc2sc3c(c2c1=O)CCC3 (stereo not given),inactive
12,CN(CC(=O)Nc1ccc(F)c(F)c1F)C(=O)CC1OC(=O)c2ccccc21 (stereo not given),inactive
13,O=C(COc1ccccc1)NC(=S)N1CCc2ccccc21,inactive
14,COc1ccc(-c2cnc3c(c2)CCC3(C#N)C#N)cc1,inactive
15,CCc1ccc2nc(NC(=O)c3cc(C)on3)sc2c1,inactive
16,Cc1cc(O)ccc1N=Cc1c(C(F)(F)F)[nH][nH]c1=O,inactive
17,C/C(=N/NC(=O)c1ccc(Br)o1)c1ccc(C)o1,inactive
18,COCCn1c(=S)[nH]c2sc3c(c2c1=O)CCCC3,inactive
19,Cc1nc(-c2nc(-c3c(C(=O)NNC(=O)c4ccc(Cl)cc4)noc3C)cs2)cs1,inactive
20,CC1CCCC(NC(=S)NC(=O)c2ccccc2Br)C1C (stereo not given),inactive

row,SMILES,outcome
1,CCC1CCCCN1S(=O)(=O)c1ccc(NC(=O)c2cccnc2)cc1 (stereo not given),inactive
2,CC(C)(C)NC(=O)C(=O)NNC(=O)c1cccc(Br)c1,inactive
3,COc1ccc(-c2nc3ccc(C(=O)NCC(OC)OC)cc3nc2-c2ccc(OC)c(OC)c2)cc1OC,inactive
4,CCOC(=O)c1ccc(Oc2nc(NC(C)(C)C)nc(N(C)C)n2)cc1,inactive
5,CC(/C=C1\SC(=S)N(c2ccc(C(=O)O)cc2)C1=O)=C\c1ccccc1,inactive
6,CN(C)CCNC(=O)c1ccc2c(=O)n(Cc3ccc(Cl)cc3)c(=S)[nH]c2c1,inactive
7,COc1ccccc1OCCc1nnc(N)s1,inactive
8,CN(CC(=O)NCCc1ccc(F)cc1)Cc1cccc(Cl)c1,inactive
9,COc1ccc(NC(=O)C(=O)NNC(=O)c2cccs2)cc1,inactive
10,Cc1ccccc1CC(=O)NC1CCN(Cc2ccccc2)CC1,inactive
11,CCCCN(CCCC)C(=S)N/N=C/c1c(C)[nH]n(-c2ccccc2)c1=O,inactive
12,Cc1cc(/C=C2\SC(=Nc3ccc(F)cc3)NC2=O)c(C)n1-c1ccc(S(N)(=O)=O)cc1,inactive
13,O=C(c1ccc(S(=O)(=O)N2CCCC2)cc1)N1CCN(c2cccc(Cl)c2)CC1,inactive
14,COc1ccccc1C(=O)NNC(=O)C(=O)Nc1ccc(C)cc1,inactive
15,COc1ccc(C(=O)NNC(=O)C(=O)Nc2ccc(C)cc2)cc1,inactive
16,O=C(N/N=C/c1ccccn1)c1cc(-c2ccc(Br)cc2)nc2ccccc12,inactive
17,COc1cccc(OCC(=O)NNC(=O)C(=O)Nc2ccc(OC)cc2OC)c1,inactive
18,CCOC(=O)NC(=S)Nc1ccc(C(C)(C)C)cc1Br,inactive
19,Cc1ccc(C(=O)OCC(=O)Nc2sc3c(c2C#N)CCCC3)cc1NC(=O)c1ccco1,inactive
20,Cc1ccccc1C(=O)c1c[nH]c(C(=O)N2CCN(c3ccccc3F)CC2)c1,inactive
